According to ChEMBL document CHEMBL1140071, “A new synthetic access to furo[3,2-f]chromene analogues of an antimycobacterial” (2008):
≈ marks a conversion by molar mass, not a printed value.

How the values were obtained:
[1] = system: Mycolicibacterium smegmatis; test: Antimycobacterial activity against Mycobacterium smegmatis mc2 155 after 48 hrs by microdilution resazurin assay; type: functional; details: str. MC2 155, 48 h
Procedure, shortened: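 M. smegmatis mc²155 inoculum grown in Dubos medium with 10% ADC. Twofold serial drug dilutions (from 500 to 0.9) in Dubos medium, from 50 mg/mL DMSO stocks. DMSO and isoniazid controls. Sealed plates at 37 °C for 48 h, then 0.01% resazurin added for another 24 h at 37 °C. MIC is the lowest concentration preventing the blue-to-pink change.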

[2] = system: Mycobacterium tuberculosis; test: Antimycobacterial activity against Mycobacterium tuberculosis H37Rv after 6 days by microdilution resazurin assay; type: functional; details: 144 h
Procedure, shortened: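 Inoculum of virulent M. tuberculosis H37Rv grown in Dubos broth plus 10% ADC. Compounds from 50 mg/mL DMSO stocks, serially diluted twofold in Dubos medium (500 down to 0.9), with DMSO and isoniazid controls. Incubated 6 days at 37 °C, then 0.01% resazurin for 24 h more. MIC read as the lowest concentration without the blue-to-pink shift.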

CC(=O)OCCCc1coc2ccc3c(c12)C=CC(C)(C)O3
MIC95 [1]: > 500 µg/mL | MIC95 [2]: > 500 µg/mL

CN(C)CCCNc1ccc(-c2cc3c4c(ccc3o2)OC(C)(C)C=C4)cn1
MIC95 [1]: 12.5 µg/mL (≈ 33.1 µM) | MIC95 [2]: 10 µg/mL (≈ 26.5 µM)

CC1(C)C=Cc2c(ccc3occ(CCCO)c23)O1
MIC95 [1]: 62 µg/mL (≈ 240 µM) | MIC95 [2]: 125 µg/mL (≈ 484 µM)

CC1(C)C=Cc2c(ccc3oc(-c4ccncc4)cc23)O1
MIC95 [1]: 3 µg/mL (≈ 10.8 µM) | MIC95 [2]: 2.5 µg/mL (≈ 9.01 µM)

O=Cc1c(O)ccc2c1C1CCCOC1O2 (centres undefined)
MIC95 [1]: > 125 µg/mL | MIC95 [2]: 125 µg/mL (≈ 568 µM)

CC1(C)C=Cc2c(ccc3c2C2CCCOC2O3)O1 (centres undefined)
MIC95 [1]: 125 µg/mL (≈ 484 µM) | MIC95 [2]: 250 µg/mL (≈ 968 µM)

CC1(C)CCc2c(ccc3oc4ccccc4c23)O1
MIC95 [1]: 10 µg/mL (≈ 39.6 µM) | MIC95 [2]: 10 µg/mL (≈ 39.6 µM)

CC1(C)C=Cc2c(ccc3oc(-c4cccc(Br)n4)cc23)O1
MIC95 [1]: > 50 µg/mL | MIC95 [2]: > 10 µg/mL

CC1(C)C=Cc2c(ccc3oc(-c4ccc(Br)nc4)cc23)O1
MIC95 [1]: > 50 µg/mL | MIC95 [2]: > 10 µg/mL

Oc1ccc2oc(-c3ccncc3)cc2c1
MIC95 [1]: > 50 µg/mL | MIC95 [2]: > 10 µg/mL

Cc1c(-c2ccncc2)oc2ccc(O)cc12
MIC95 [1]: > 50 µg/mL | MIC95 [2]: > 10 µg/mL

CC1(C)C=Cc2c(ccc3oc4ccccc4c23)O1
MIC95 [1]: 10 µg/mL (≈ 40 µM) | MIC95 [2]: 10 µg/mL (≈ 40 µM)

Cc1cc2c3c(ccc2o1)OC(C)(C)C=C3
MIC95 [1]: > 500 µg/mL | MIC95 [2]: > 500 µg/mL

CC1(C)C=Cc2c(ccc3oc4c(c23)CCCC4)O1
MIC95 [1]: > 500 µg/mL | MIC95 [2]: 120 µg/mL (≈ 472 µM)

NNC(=O)c1ccncc1 [ISONIAZID]
MIC95 [1]: 12 µg/mL (≈ 87.5 µM) | MIC95 [2]: 0.1 µg/mL (≈ 0.729 µM)

CC1(C)CCc2c(ccc3oc(-c4cccnc4)cc23)O1
MIC95 [1]: 6.2 µg/mL (≈ 22.2 µM) | MIC95 [2]: 10 µg/mL (≈ 35.8 µM)

Oc1ccc2oc(-c3ccccc3)cc2c1
MIC95 [1]: 8 µg/mL (≈ 38.1 µM) | MIC95 [2]: 125 µg/mL (≈ 595 µM)

CC1(C)CCc2c(ccc3oc(-c4ccccn4)cc23)O1
MIC95 [1]: 25 µg/mL (≈ 89.5 µM) | MIC95 [2]: 10 µg/mL (≈ 35.8 µM)

Cc1c(-c2ccncc2)oc2ccc3c(c12)C=CC(C)(C)O3
MIC95 [1]: 6.2 µg/mL (≈ 21.3 µM) | MIC95 [2]: 3 µg/mL (≈ 10.3 µM)

C#CC(C)(C)Oc1ccc2oc(-c3ccncc3)cc2c1
MIC95 [1]: 25 µg/mL (≈ 90.1 µM) | MIC95 [2]: 16 µg/mL (≈ 57.7 µM)

CN(C)CCCNc1cccc(-c2cc3c4c(ccc3o2)OC(C)(C)C=C4)n1
MIC95 [1]: 12.5 µg/mL (≈ 33.1 µM) | MIC95 [2]: 10 µg/mL (≈ 26.5 µM)

CC1(C)C=Cc2c(ccc3oc(-c4ccccc4)cc23)O1
MIC95 [1]: > 500 µg/mL | MIC95 [2]: 32 µg/mL (≈ 116 µM)
